The record followed here is ChEMBL document CHEMBL2034813, “2-(Alkyl/aryl)amino-6-benzylpyrimidin-4(3H)-ones as inhibitors of wild-type and mutant HIV-1: enantioselectivity studies” (J Med Chem, 2012).

pEC50: −log10 of the molar value. The source made the active and inactive calls. No cut-off for these calls is given here.

For data set [1], the system named is Human immunodeficiency virus 1. Description: Antiviral activity against HIV1 harboring reverse transcriptase Y181C mutant infected in human MT4 cells assessed as inhibition of virus-induced cytopathic effect after 5 days by MTT assay. Conditions: Human immunodeficiency virus 1, MT4, 120 h. Format: functional, organism-based.
In data set [2] the test system is Human immunodeficiency virus 1. Description: Antiviral activity against HIV1 harboring reverse transcriptase Y188L mutant infected in human MT4 cells assessed as inhibition of virus-induced cytopathic effect after 5 days by MTT assay. It is filed as functional, organism-based. Conditions: Human immunodeficiency virus 1, MT4, 120 h. Background: Cytopathic effects are the visible damage that an infection or toxin causes in cultured cells.

Data set [3] can be described thus: Cytotoxicity against human MT4 cells after 5 days by MTT assay. Format: cell-based. The gist of the method:
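Noninfected lymphoid MT-4 cells were exposed to compound. […] Values are means ± SD from at least three experiments.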
Background: Formazan colour is commonly taken as a measure of viable cells.

A short description of data set [4]: Selectivity index, ratio of CC50 for human MT4 cells to EC50 for wild type HIV1 NL4-3. It is filed as toxicity, cell-based. Conditions: read-out: Ratio CC50/EC50.
Data set [5] relates to Human immunodeficiency virus 1. Briefly: Resistance ratio of EC50 for HIV1 harboring reverse transcriptase K103N mutant to EC50 for wild type HIV1 NL4-3. Format: functional. The procedure, abridged: (§1)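 MT-4 cells, MTT read-out of HIV-induced cytopathic effect; fold resistance calculated as EC50 against the drug-resistant strain divided by EC50 against WT NL4-3; EC50 values are means ± SD from at least three experiments.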

Data set [6] relates to Human immunodeficiency virus 1. Description: Resistance ratio of ID50 for HIV1 reverse transcriptase K103N mutant to ID50 HIV1 wild type reverse transcriptase.
The subject of data set [7] is Human immunodeficiency virus 1. Description: Resistance ratio of ID50 for HIV1 reverse transcriptase Y181I mutant to ID50 HIV1 wild type reverse transcriptase.
In data set [8] the test system is Human immunodeficiency virus 1. Description: Antiviral activity against wild type HIV1 NL4-3 infected in human MT4 cells assessed as inhibition of virus-induced cytopathic effect after 5 days by MTT assay. It is filed as functional, organism-based. The note with it: Human immunodeficiency virus 1, NL4-3, MT4, 120 h. The procedure, abridged: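 Lymphoid MT-4 cells infected with wild-type HIV-1 NL4-3. […] Values are means ± SD from at least three experiments.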

The test system of data set [9] is Human immunodeficiency virus 1. Description: Antiviral activity against HIV1 harboring reverse transcriptase K103N mutant infected in human MT4 cells assessed as inhibition of virus-induced cytopathic effect after 5 days by MTT assay. Format: functional, organism-based. Conditions: Human immunodeficiency virus 1, MT4, 120 h.
The test system of data set [10] is Human immunodeficiency virus 1. Briefly: Resistance ratio of EC50 for HIV1 harboring reverse transcriptase Y181C mutant to EC50 for wild type HIV1 NL4-3. It is filed as functional. The procedure, abridged: as §1
Data set [11] concerns Human immunodeficiency virus 1. Description: Resistance ratio of EC50 for HIV1 harboring reverse transcriptase Y188L mutant to EC50 for wild type HIV1 NL4-3. It is filed as functional. The gist of the method: as §1
Data set [12] deals with Human immunodeficiency virus 1. Briefly: Resistance ratio of ID50 for HIV1 reverse transcriptase L100I mutant to ID50 HIV1 wild type reverse transcriptase.
In data set [13] the test system is Human immunodeficiency virus 1. Briefly: Resistance ratio of ID50 for HIV1 reverse transcriptase V106A mutant to ID50 HIV1 wild type reverse transcriptase.
In data set [14] the test system is Human immunodeficiency virus 1. Description: Resistance ratio of ID50 for HIV1 reverse transcriptase Y188L mutant to ID50 HIV1 wild type reverse transcriptase.
For data set [15], the target named is Human immunodeficiency virus type 1 reverse transcriptase (Human immunodeficiency virus 1) (UniProt Q72547).
For data set [16], the system named is Human immunodeficiency virus type 1 reverse transcriptase (Human immunodeficiency virus 1), Q72547 [K103N].
The test system of data set [17] is Human immunodeficiency virus type 1 reverse transcriptase (Human immunodeficiency virus 1), Q72547 [L100I].
The test system of data set [18] is Human immunodeficiency virus type 1 reverse transcriptase (Human immunodeficiency virus 1), Q72547 [Y181I].
Data set [19] has as its system Human immunodeficiency virus type 1 reverse transcriptase (Human immunodeficiency virus 1), Q72547 [V106A].
Data set [20] deals with Human immunodeficiency virus type 1 reverse transcriptase (Human immunodeficiency virus 1) (UniProt Q72547). Briefly: Noncompetitive inhibition of HIV1 wild type reverse transcriptase using varying concentration of varying polyrA/oligodT by steady state kinetic analysis. The procedure, abridged:
(§2)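 Recombinant RT (WT or K103N), RNA-dependent DNA polymerase activity with poly(rA)/oligo(dT) 10:1 and [3H]-dTTP (1 Ci/mmol), 8% final DMSO; steady-state kinetics at fixed inhibitor concentrations, one substrate (nucleic acid or nucleotide) varied while the other kept saturating.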

Data set [21] shares this target. Description: Noncompetitive inhibition of HIV1 wild type reverse transcriptase using varying concentration of [3H]dTTP by steady state kinetic analysis. The gist of the method:
as §2

The test system of data set [22] is Human immunodeficiency virus type 1 reverse transcriptase (Human immunodeficiency virus 1), Q72547 [K103N]. Briefly: Noncompetitive inhibition of HIV1 reverse transcriptase K103N mutant using varying concentration of varying polyrA/oligodT by steady state kinetic analysis. The procedure, abridged:
as §2

The test system is the same in data set [23]. Briefly: Noncompetitive inhibition of HIV1 reverse transcriptase K103N mutant using varying concentration of [3H]dTTP by steady state kinetic analysis. The procedure, abridged: as §2
The nature of data set [24]: Ratio of TMC120 CC50 to compound CC50 for human MT4 cells. Format: ADME, cell-based.

In general, pEC50 refers to −log10 of the EC50, conventionally taken in molar units. The term CC50 denotes the concentration giving 50% cytotoxicity.

For `Cc1ccnc2c1NC(=O)c1cccnc1N2C1CC1` [NEVIRAPINE], the pEC50 in data set [1] and in data set [2] was below 5.12 throughout. Moreover, in data set [3], the CC50 at 120 h worked out at 7500 nM. Besides, the selectivity ratio in data set [4] was determined as 58. The “Ratio EC50” value in data set [5] is 47. For the same compound, the Ratio was determined as 20 in [6] and 87 in [7].

Regarding `Cc1cc(C)c(Nc2ccnc(Nc3ccc(C#N)cc3)n2)c(C)c1` [DAPIVIRINE], the negative logarithm of the EC50 (pEC50) in data set [8] is 9.22. The compound further gave a CC50 at 120 h in data set [3] of 3000 nM.

For the compound `CCCN(C)c1nc(C(C)c2c(F)cccc2F)c(C)c(=O)[nH]1` (racemic), the pEC50 in data set [8] was 8.72; in data set [9], 7.78; in [1] it was 7.77; in data set [2] it was 7.31. The compound also gave a CC50 at 120 h in data set [3] above 78000 nM. In data set [4], the selectivity ratio was above 41000. Moreover, the “Ratio EC50” value is given as 9 in data set [5], 9 in [10] and 26 in [11]. Besides, the Ratio came out at 6 in [6]; 6 in [12]; 40 in data set [7]; 0.6 in data set [13]; 50 in data set [14]. Moreover, the ID50 in data set [15] amounted to 30 nM; in data set [16] it was 174 nM; in data set [17], 177 nM; in data set [18], 1260 nM; in data set [19], 19 nM.

In the case of `CCCN(C)c1nc([C@H](C)c2c(F)cccc2F)c(C)c(=O)[nH]1`, the pEC50 in data set [8] was 8.89; in [9], 7.96; in data set [1] it was 7.89; in data set [2], 7.55. Besides, in data set [3], it took 75000 nM to reach half-maximal cytotoxicity (CC50 at 120 h). For the same compound, in [4], the selectivity ratio was determined as 58000. In addition, the “Ratio EC50” value is given as 8 in data set [5], 10 in data set [10] and 22 in data set [11]. For the same compound, the Ratio in [6] was 48; in data set [12], 50; in data set [7], 200; in data set [13], 1.5; in data set [14], 100. The inhibition entry in [20], in data set [21], in [22] and in data set [23] was “Active” each time. The ID50 was 2 nM in [15]; 96 nM in data set [16]; 96 nM in data set [17]; 450 nM in data set [18]; 3 nM in data set [19].

With `O=C1Nc2ccc(Cl)cc2[C@@](C#CC2CC2)(C(F)(F)F)O1` [EFAVIRENZ], the pEC50 is 8.14 in data set [8] and 8.00 in data set [1]. For the same compound, in data set [3], the CC50 at 120 h was found to be 3200 nM.

In the case of `Cc1c(N)nc(Nc2ccc(C#N)cc2)nc1[C@H](C)c1c(F)cccc1F`, the pEC50 is 10.00 in data set [8], 9.10 in [9], 7.51 in data set [1] and 8.15 in [2]. In [3], the midpoint of cytotoxicity, the CC50 at 120 h, lay at 31000 nM. For the same compound, the results for the selectivity ratio in data set [4] and in data set [24] were 300000 and 10, respectively. The “Ratio EC50” value is on record as 8 in [5], 300 in data set [10] and 70 in data set [11]. Also, the Ratio turned out to be 1 in data set [6]; 20 in data set [12]; 90 in [7]; 0.04 in data set [13]; 0.4 in [14]. Moreover, the inhibition entry in [20], in data set [21], in [22] and in [23] was “Active” each time. Besides, the ID50 in data set [15] came out at 8 nM; in data set [16], 8 nM; in data set [17], 150 nM; in [18] it was 750 nM; in data set [19], 0.3 nM.

As for `Cc1c(N)nc(Nc2ccc(C#N)cc2)nc1[C@@H](C)c1c(F)cccc1F`, the pEC50 is 6.00 in [8], 5.35 in [9], below 4.42 in [1] and 5.19 in [2]. In [3], it took 38000 nM to reach half-maximal cytotoxicity (CC50 at 120 h). In data set [4], the selectivity ratio turned out to be 40. The “Ratio EC50” value worked out at 4 in data set [5] and 6 in [11]. Besides, the results for the Ratio in data set [6], in [13] and in data set [14] were 1.3, 0.3 and 3, respectively. Besides, the ID50 in data set [15] is 180 nM; in data set [16], 240 nM; in [17], above 15000 nM; in data set [18], above 20000 nM; in data set [19] it was 64 nM.

Turning to `CCCN(C)c1nc([C@@H](C)c2c(F)cccc2F)c(C)c(=O)[nH]1`, the negative-log EC50 (pEC50) in [8] was 4.82; in [9] it was below 4.11; in data set [1] it was below 4.11; in data set [2] it was below 4.11. The compound also came in with a CC50 at 120 h in [3] above 78000 nM. For the same compound, the selectivity ratio in [4] was above 5.2. Moreover, the Ratio in data set [12] turned out to be 0.4; in data set [13], 0.1. For the same compound, the ID50 in [15] was 975 nM; in data set [16], above 20000 nM; in data set [17], 350 nM; in data set [18], above 20000 nM; in [19] it was 120 nM.
